{"data": "Measured values of several laboratories", "note": "Protocols differ between the studies behind these lines."}
{"SMILES": "CC(C)Oc1c(NC(=O)c2ccc(NC(=O)[C@H](CC(N)=O)NC(=O)c3ccc(NC(=O)c4ccc(C#N)cn4)cc3)cc2)ccc(C(=O)Nc2ccc(C(=O)O)cc2)c1O", "organism": "Enterobacter cloacae", "read-out": "microbial growth", "strain": "DSM30054", "endpoint": "MIC", "result": "> 64 µg/mL"}
{"SMILES": "CC(C)OCCNc1nc(Cl)c2c(c1O)C(=O)C1=C(O)[C@]3(O)C(=O)C(C(N)=O)=C(O)[C@@H](N(C)C)[C@@H]3C[C@@H]1C2.Cl.Cl.Cl", "organism": "Enterobacter cloacae", "read-out": "microbial growth", "method": "broth dilution", "strain": "ATCC13047", "endpoint": "MIC", "result": "32 µg/mL"}
{"SMILES": "C/C=C(\\C)c1cc(OC(=O)c2c(C)c(Cl)c(O)c(Cl)c2O)c(C)c(O)c1C(=O)O", "organism": "Enterococcus gallinarum", "read-out": "microbial growth", "method": "broth dilution", "strain": "GALLINARUM", "endpoint": "MIC", "result": "64 µg/mL"}
{"SMILES": "CCCNc1nc(N(C)C)c2c(c1O)C(=O)C1=C(O)[C@]3(O)C(=O)C(C(N)=O)=C(O)[C@@H](N(C)C)[C@@H]3C[C@@H]1C2.Cl.Cl", "organism": "Enterobacter cloacae", "read-out": "microbial growth", "method": "broth dilution", "strain": "ATCC13047", "endpoint": "MIC", "result": "> 32 µg/mL"}
{"SMILES": "CO[C@@H](C(N)=O)[C@H](NC(=O)c1ccc(NC(=O)c2ccc(C#N)cc2)cc1)C(=O)Nc1ccc(C(=O)Nc2ccc(C(=O)Nc3ccc(C(=O)O)cc3)c(O)c2OC(C)C)cc1", "organism": "Serratia marcescens", "read-out": "microbial growth", "strain": "DSM30121", "endpoint": "MIC", "result": "> 64 µg/mL"}
{"SMILES": "CN(C)[C@@H]1C(O)=C(C(N)=O)C(=O)[C@@]2(O)C(O)=C3C(=O)c4c(O)c(N)nc(F)c4C[C@H]3C[C@@H]12.Cl.Cl", "organism": "Enterobacter cloacae", "read-out": "microbial growth", "method": "broth dilution", "strain": "ATCC13047", "endpoint": "MIC", "result": "0.5 µg/mL"}
{"SMILES": "CN[C@H](CC(C)C)C(=O)N[C@H]1C(=O)N[C@@H](CC(N)=O)C(=O)N[C@H]2C(=O)N[C@H]3C(=O)N[C@H](C(=O)N[C@H](C(=O)O)c4cc(O)cc(O)c4-c4cc3ccc4O)[C@H](O)c3ccc(c(Cl)c3)Oc3cc2cc(c3O[C@@H]2O[C@H](CO)[C@@H](O)[C@H](O)[C@H]2O[C@H]2C[C@](C)(N)[C@H](O)[C@H](C)O2)Oc2ccc(cc2Cl)[C@H]1O", "organism": "Enterococcus gallinarum", "read-out": "microbial growth", "method": "broth dilution", "strain": "GALLINARUM", "endpoint": "MIC", "result": "4 µg/mL"}
{"SMILES": "CCCC[C@H]1CN(CCCC[C@H]2CNC(=N)N2CCc2cccc(C(F)(F)F)c2)C(=N)N1CCCCC1CCCCC1", "organism": "Enterobacter cloacae", "read-out": "microbial killing", "endpoint": "MBC", "result": "4.2 µM"}
{"SMILES": "C/C(=C\\c1ccc(C#N)cc1)C(=O)Nc1ccc(C(=O)N[C@@H](CC(N)=O)C(=O)Nc2ccc(C(=O)Nc3ccc(C(=O)Nc4ccc(C(=O)O)cc4)c(O)c3OC(C)C)cc2)cc1", "organism": "Serratia marcescens", "read-out": "microbial growth", "strain": "DSM30121", "endpoint": "MIC", "result": "> 64 µg/mL"}
{"SMILES": "Cc1c(CN(C)C(=O)/C=C/c2cnc3c(c2)CC(CCN)C(=O)N3)oc2ccccc12.Cl (centres unmarked)", "organism": "Enterobacter cloacae", "read-out": "microbial growth", "method": "broth dilution", "endpoint": "MIC", "result": "8 µg/mL"}
{"SMILES": "C/C=C(\\C)c1cc(O)c(C)c(OC(=O)c2c(C)c(Cl)c(O)c(Cl)c2O)c1", "organism": "Enterococcus gallinarum", "read-out": "microbial growth", "method": "broth dilution", "strain": "GALLINARUM", "endpoint": "MIC", "result": "8 µg/mL"}
